Test results taken from ChEMBL document CHEMBL1135528, “Monocyclic human tachykinin NK-2 receptor antagonists as evolution of a potent bicyclic antagonist: QSAR and site-directed mutagenesis studies” (J Med Chem, 2002).
Positions count from the first letter of the chain named. Calls of active or inactive are those of the source. The rule behind the calls is not given here. Where a SMILES comes first, the peptide text is derived from it. Bridges are numbered along the chain shown (N, C = ends). [ ]: non-standard residue; d: D form. The star is where a group is joined. NH(β-GlcNAc) = CC(=O)N[C@@H]1[C@@H](O)[C@H](O)[C@@H](CO)O[C@H]1N*; Dap = NC[C@H](N)C(=O)O

How the values were obtained:
[1] = tested on: Substance-K receptor (Homo sapiens), P21452 [H198A]; assay: Binding affinity against H198A human neurokinin-2 receptor (hNK-2R) using [3H]nepadutant as a radioligand
Chain of Substance-K receptor (Homo sapiens), P21452 [H198A] (P21452 whole entry H198A): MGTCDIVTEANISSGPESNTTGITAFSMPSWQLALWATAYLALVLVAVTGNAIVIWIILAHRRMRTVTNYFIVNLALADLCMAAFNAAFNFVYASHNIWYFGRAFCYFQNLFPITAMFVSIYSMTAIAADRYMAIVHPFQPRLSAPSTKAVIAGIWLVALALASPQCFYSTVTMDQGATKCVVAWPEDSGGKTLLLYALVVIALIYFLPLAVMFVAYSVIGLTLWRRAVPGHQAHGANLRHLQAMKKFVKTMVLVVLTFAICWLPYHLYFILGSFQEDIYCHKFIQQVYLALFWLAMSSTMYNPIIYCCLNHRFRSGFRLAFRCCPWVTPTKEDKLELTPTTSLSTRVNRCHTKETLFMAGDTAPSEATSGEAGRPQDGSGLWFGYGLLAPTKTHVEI
Method in brief: (§1)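 Membranes from cells stably transfected with wild-type or mutant hNK-2R, incubated with [3H]nepadutant for 60 min at 20 °C in 50 mM Tris-HCl pH 7.4 containing peptidase inhibitors, 150 mM NaCl, 5 mM MnCl2 and 1 g/L BSA. Competitors ranged 0.3 pM–10 μM. Nonspecific binding was defined with 1 mM unlabeled ligand. Bound label was collected by filtration and counted. Means from ≥3 duplicate experiments.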

[2] = tested on: Substance-K receptor (Homo sapiens), P21452 [Q166A]; assay: Binding affinity against Q166A human neurokinin-2 receptor (hNK-2R) using [3H]nepadutant as a radioligand; method in brief: as §1
Chain of Substance-K receptor (Homo sapiens), P21452 [Q166A] (P21452 whole entry Q166A): as the sequence (P21452 whole entry H198A) above, with Q166A, A198H counted along it

[3] = tested on: Substance-K receptor (Homo sapiens), P21452 [Y269F]; assay: Binding affinity against Y269F human neurokinin-2 receptor (hNK-2R) using [3H]nepadutant as a radioligand; method in brief: as §1
Chain of Substance-K receptor (Homo sapiens), P21452 [Y269F] (P21452 whole entry Y269F): as the sequence (P21452 whole entry H198A) above, with A198H, Y269F counted along it

[4] = tested on: Substance-K receptor (Homo sapiens), P21452 [T171A]; assay: Binding affinity against T171A human neurokinin-2 receptor (hNK-2R) using [3H]nepadutant as a radioligand; UB is undetectable binding; method in brief: as §1
Chain of Substance-K receptor (Homo sapiens), P21452 [T171A] (P21452 whole entry T171A): as the sequence (P21452 whole entry H198A) above, with T171A, A198H counted along it

[5] = tested on: Substance-K receptor (Homo sapiens), P21452 [I202F]; assay: Binding affinity against I202F human neurokinin-2 receptor (hNK-2R) using [3H]nepadutant as a radioligand; method in brief: as §1
Chain of Substance-K receptor (Homo sapiens), P21452 [I202F] (P21452 whole entry I202F): as the sequence (P21452 whole entry H198A) above, with A198H, I202F counted along it

[6] = tested on: Substance-K receptor (Homo sapiens), P21452 [F112A]; assay: Binding affinity against F112A human neurokinin-2 receptor (hNK-2R) using [3H]nepadutant as a radioligand; method in brief: as §1
Chain of Substance-K receptor (Homo sapiens), P21452 [F112A] (P21452 whole entry F112A): as the sequence (P21452 whole entry H198A) above, with F112A, A198H counted along it

[7] = tested on: T1, Substance-K receptor (Homo sapiens), P21452 [C167A]; assay: Binding affinity against C167A human neurokinin-2 receptor (hNK-2R) using [3H]SR-48,968 as a radioligand
T1 sequence (whole entry): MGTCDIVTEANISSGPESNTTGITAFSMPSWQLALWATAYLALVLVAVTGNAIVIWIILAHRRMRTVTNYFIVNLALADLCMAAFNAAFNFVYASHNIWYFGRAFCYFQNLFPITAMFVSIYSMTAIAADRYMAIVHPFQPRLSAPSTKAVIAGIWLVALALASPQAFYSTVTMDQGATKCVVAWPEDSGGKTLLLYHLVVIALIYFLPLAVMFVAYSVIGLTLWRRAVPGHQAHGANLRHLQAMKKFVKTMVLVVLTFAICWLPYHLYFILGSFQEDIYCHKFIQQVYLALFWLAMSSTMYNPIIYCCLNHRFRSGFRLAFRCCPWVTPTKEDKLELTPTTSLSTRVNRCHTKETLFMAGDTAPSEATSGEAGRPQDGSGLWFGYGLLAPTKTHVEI
Method in brief: (§2)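 Radioligand [3H]SR48968 was incubated for 30 min at 20 °C with membranes from stably transfected wild-type or mutant hNK-2R cells, in Tris-HCl 50 mM pH 7.4 buffer with protease inhibitors, NaCl, MnCl2 and BSA. Test ligands ranged 0.3 pM–10 μM, with nonspecific binding in 1 mM unlabeled ligand. Filtration through PEI-soaked filters was followed by scintillation counting. pKi was derived by curve fitting, duplicate determinations.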

[8] = tested on: T2, Substance-K receptor (Homo sapiens), P21452 [W263A]; assay: Binding affinity against W263A human neurokinin-2 receptor (hNK-2R) using [3H]SR-48,968 as a radioligand; method in brief: as §2
T2 sequence (whole entry): T1 sequence (whole entry) with A167C, W263A

[9] = tested on: T3, Substance-K receptor (Homo sapiens), P21452 [Y266F]
T3 sequence (whole entry): T1 sequence (whole entry) with A167C, Y266F

[10] = tested on: T4, Substance-K receptor (Homo sapiens), P21452 [S170A]; assay: Binding affinity against S170A human neurokinin-2 receptor (hNK-2R) using [3H]nepadutant as a radioligand; method in brief: as §1
T4 sequence (whole entry): T1 sequence (whole entry) with A167C, S170A

[11] = tested on: Substance-K receptor (Homo sapiens), P21452 [Y206F]; assay: Binding affinity against Y206F human neurokinin-2 receptor (hNK-2R) using [3H]nepadutant as a radioligand; method in brief: as §1
Chain of Substance-K receptor (Homo sapiens), P21452 [Y206F] (P21452 whole entry Y206F): as the sequence (P21452 whole entry H198A) above, with A198H, Y206F counted along it

[12] = tested on: Substance-K receptor (Homo sapiens), P21452 [Y289F]; assay: Binding affinity against Y289F human neurokinin-2 receptor (hNK-2R) using [3H]nepadutant as a radioligand; method in brief: as §1
Chain of Substance-K receptor (Homo sapiens), P21452 [Y289F] (P21452 whole entry Y289F): as the sequence (P21452 whole entry H198A) above, with A198H, Y289F counted along it

Compound `CC(=O)N[C@@H]1[C@@H](O)[C@H](O)[C@@H](CO)O[C@H]1NC(=O)C[C@@H]1NC(=O)[C@H](CC(C)C)NC(=O)[C@@H]2CNC(=O)C[C@H](NC1=O)C(=O)N[C@@H](Cc1c[nH]c3ccccc13)C(=O)N[C@@H](Cc1ccccc1)C(=O)N2` (cyclo(D(NH(β-GlcNAc))DWF[Dap]L); lactam 2-5) has a KD/Ki [1] of 11.5 nM, a KD/Ki [2] of 3.5 nM and a KD/Ki [3] of 1.7 nM. The UB [4] was “inactive”, the KD/Ki [5] was 0.44 nM and the KD/Ki [6] was 22.1 nM. The KD/Ki [7] was > 10000 nM, the KD/Ki [8] was 502 nM and the KD/Ki [9] was 16.3 nM. It also gave a KD/Ki [10] of 1.5 nM, a KD/Ki [11] of 1.1 nM and a KD/Ki [12] of 2.9 nM.
